From ChEMBL document CHEMBL4808225, “Discovery and Characterization of Selective and Ligand-Efficient DYRK Inhibitors” (J Med Chem, 2021)
In brackets after ≈: the same amount, converted by molar mass.

What was measured:
[1] = biological target: Glycogen synthase kinase-3 beta (Homo sapiens) (UniProt P49841); experiment: Inhibition of wild-type human full length GSK3B (M1 to T433 residues) expressed in mammalian expression system assessed as remaining activity at 1 uM by Kinomescan method relative to control
Procedure, shortened: (§1)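 KINOMEscan competition binding panel run with inhibitor at 1 μM; read-out is remaining kinase activity (percent of control).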

[2] = biological target: T1, Dual specificity tyrosine-phosphorylation-regulated kinase 1A (Homo sapiens, UniProt Q13627); experiment: Displacement of Kinase tracer 236 from biotinylated DYRK1A (unknown origin) expressed in Escherichia coli BL21 (DE3) incubated for 1.5 hrs by TR-FRET assay
[3] = biological target: T1, Dual specificity tyrosine-phosphorylation-regulated kinase 1A; experiment: Binding affinity to biotinylated DYRK1A (unknown origin) expressed in Escherichia coli BL21 (DE3) assessed as dissociation constant measured up to 5 min by SPR method
[4] = Thermodynamic solubility of the compound at pH 6.8; type: physicochemical; conditions: buffer, read-out: Therm_solubility
Procedure, shortened: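 Thermodynamic solubility measured at pH 6.8 in a single experiment, reported in […].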

[5] = biological target: Dual specificity protein kinase CLK1 (Homo sapiens, UniProt P49759); experiment: Inhibition of wild-type human full length CLK1 (M1 to I484 residues) expressed in bacterial expression system assessed as remaining activity at 1 uM by Kinomescan method relative to control; procedure, shortened: as §1
[6] = biological target: Dual specificity protein kinase CLK2 (Homo sapiens) (UniProt P49760); experiment: Inhibition of wild-type human partial length CLK2 (D144 to R498 residues) expressed in bacterial expression system assessed as remaining activity at 1 uM by Kinomescan method relative to control; procedure, shortened: as §1
[7] = biological target: Cyclin-dependent kinase 2 (Homo sapiens) (UniProt P24941); experiment: Inhibition of wild-type human full length CDK2 (M1 to L298 residues) expressed in bacterial expression system assessed as remaining activity at 1 uM by Kinomescan method relative to control; procedure, shortened: as §1
[8] = Metabolic stability in rat liver microsomes; type: ADME, Microsome; conditions: read-out: Stabilty
[9] = biological target: T2, Dual specificity tyrosine-phosphorylation-regulated kinase 2 (Homo sapiens) (UniProt Q92630); experiment: Inhibition of wild-type human full length DYRK2 (M1 to S528 residues) expressed in mammalian expression system assessed as remaining activity at 1 uM by Kinomescan method relative to control; procedure, shortened: as §1
T2 sequence (whole entry): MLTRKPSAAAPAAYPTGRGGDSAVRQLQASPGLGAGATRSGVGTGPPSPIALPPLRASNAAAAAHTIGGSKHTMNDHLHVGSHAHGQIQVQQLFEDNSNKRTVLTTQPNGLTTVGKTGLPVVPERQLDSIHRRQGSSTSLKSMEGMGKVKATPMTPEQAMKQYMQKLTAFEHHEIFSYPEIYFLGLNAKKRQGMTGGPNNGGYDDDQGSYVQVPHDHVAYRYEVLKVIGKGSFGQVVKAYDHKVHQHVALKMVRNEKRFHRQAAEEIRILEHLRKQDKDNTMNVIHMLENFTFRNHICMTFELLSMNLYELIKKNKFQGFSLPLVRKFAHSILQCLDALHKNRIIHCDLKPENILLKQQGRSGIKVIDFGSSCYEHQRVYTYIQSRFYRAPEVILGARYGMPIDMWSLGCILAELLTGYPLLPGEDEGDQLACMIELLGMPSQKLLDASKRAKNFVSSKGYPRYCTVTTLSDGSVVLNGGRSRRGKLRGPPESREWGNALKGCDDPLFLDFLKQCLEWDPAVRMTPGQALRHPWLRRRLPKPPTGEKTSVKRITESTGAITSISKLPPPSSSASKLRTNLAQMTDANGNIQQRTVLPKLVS

[10] = Metabolic stability in human liver microsomes; type: ADME, Microsome; conditions: read-out: Stabilty
[11] = biological target: Dual specificity tyrosine-phosphorylation-regulated kinase 1B (Homo sapiens) (UniProt Q9Y463); experiment: Inhibition of wild-type human full length DYRK1B (M1 to S629 residues) expressed in bacterial expression system assessed as remaining activity at 1 uM by Kinomescan method relative to control; procedure, shortened: as §1
[12] = biological target: Dual specificity protein kinase CLK3 (Homo sapiens) (UniProt P49761); experiment: Inhibition of wild-type human full length CLK3 (M1 to R490 residues) expressed in bacterial expression system assessed as remaining activity at 1 uM by Kinomescan method relative to control; procedure, shortened: as §1
[13] = biological target: T1, Dual specificity tyrosine-phosphorylation-regulated kinase 1A; experiment: Inhibition of human DYRK1A-mediated tau phosphorylation expressed in HEK293 cells incubated for 2 hrs by ELISA; type: cell-based

Sequence of Glycogen synthase kinase-3 beta (Homo sapiens) (P49841 whole entry, looked up, the tested form may be a part): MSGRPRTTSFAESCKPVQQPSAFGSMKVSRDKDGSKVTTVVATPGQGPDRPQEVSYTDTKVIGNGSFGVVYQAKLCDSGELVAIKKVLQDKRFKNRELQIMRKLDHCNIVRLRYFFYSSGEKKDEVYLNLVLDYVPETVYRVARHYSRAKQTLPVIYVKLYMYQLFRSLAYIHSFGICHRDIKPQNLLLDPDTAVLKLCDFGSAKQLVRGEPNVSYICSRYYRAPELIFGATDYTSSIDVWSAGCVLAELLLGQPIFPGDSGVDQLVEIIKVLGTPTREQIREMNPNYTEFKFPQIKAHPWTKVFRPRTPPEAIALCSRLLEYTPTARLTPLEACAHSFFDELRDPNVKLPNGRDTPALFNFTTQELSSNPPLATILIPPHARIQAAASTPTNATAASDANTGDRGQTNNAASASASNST
Sequence of Dual specificity protein kinase CLK1 (P49759 whole entry, looked up, the tested form may be a part): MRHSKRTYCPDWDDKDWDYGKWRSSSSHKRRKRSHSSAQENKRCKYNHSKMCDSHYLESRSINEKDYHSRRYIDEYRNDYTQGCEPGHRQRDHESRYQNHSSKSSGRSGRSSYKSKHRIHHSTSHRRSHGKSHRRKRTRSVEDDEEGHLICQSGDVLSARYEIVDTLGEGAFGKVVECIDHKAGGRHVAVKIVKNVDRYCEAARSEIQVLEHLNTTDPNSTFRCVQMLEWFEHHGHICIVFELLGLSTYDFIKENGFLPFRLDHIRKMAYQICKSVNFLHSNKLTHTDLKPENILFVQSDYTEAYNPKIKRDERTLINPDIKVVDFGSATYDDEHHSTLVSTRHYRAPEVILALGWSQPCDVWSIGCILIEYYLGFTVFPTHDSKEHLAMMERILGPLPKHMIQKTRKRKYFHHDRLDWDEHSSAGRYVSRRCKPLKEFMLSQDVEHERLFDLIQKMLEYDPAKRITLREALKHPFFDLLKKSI
Sequence of Dual specificity protein kinase CLK3 (Homo sapiens) (P49761 whole entry, looked up, the tested form may be a part): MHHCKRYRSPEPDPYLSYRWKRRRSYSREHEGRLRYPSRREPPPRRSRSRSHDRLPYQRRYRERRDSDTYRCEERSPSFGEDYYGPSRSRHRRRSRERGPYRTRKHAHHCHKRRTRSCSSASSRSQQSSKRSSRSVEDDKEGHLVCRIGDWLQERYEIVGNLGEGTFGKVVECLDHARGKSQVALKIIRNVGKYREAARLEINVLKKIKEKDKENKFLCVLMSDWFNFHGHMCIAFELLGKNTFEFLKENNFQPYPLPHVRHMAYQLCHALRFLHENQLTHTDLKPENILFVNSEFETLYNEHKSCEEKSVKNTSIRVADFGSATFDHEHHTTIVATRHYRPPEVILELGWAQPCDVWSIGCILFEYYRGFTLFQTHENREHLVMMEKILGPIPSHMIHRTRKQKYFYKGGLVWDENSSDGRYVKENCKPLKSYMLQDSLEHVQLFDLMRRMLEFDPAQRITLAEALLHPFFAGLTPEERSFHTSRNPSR
Sequence of Dual specificity tyrosine-phosphorylation-regulated kinase 1B (Homo sapiens) (Q9Y463 whole entry, looked up, the tested form may be a part): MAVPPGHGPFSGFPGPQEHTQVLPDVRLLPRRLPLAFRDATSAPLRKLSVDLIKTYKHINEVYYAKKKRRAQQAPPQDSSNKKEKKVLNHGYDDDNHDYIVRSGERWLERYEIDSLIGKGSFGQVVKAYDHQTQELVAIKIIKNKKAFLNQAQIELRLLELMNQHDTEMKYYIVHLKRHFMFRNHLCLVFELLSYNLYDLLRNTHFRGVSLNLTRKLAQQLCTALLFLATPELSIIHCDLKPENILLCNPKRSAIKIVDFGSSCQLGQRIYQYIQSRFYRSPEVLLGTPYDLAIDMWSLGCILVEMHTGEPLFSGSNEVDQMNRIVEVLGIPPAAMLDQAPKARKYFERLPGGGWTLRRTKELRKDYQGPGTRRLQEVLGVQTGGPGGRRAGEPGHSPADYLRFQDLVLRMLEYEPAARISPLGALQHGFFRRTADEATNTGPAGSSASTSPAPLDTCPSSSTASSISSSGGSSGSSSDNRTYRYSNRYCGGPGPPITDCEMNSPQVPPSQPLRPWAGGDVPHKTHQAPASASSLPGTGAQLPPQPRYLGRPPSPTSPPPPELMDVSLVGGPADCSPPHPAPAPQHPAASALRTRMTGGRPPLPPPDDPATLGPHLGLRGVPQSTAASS
Sequence of Dual specificity protein kinase CLK2 (Homo sapiens) (P49760 whole entry, looked up, the tested form may be a part): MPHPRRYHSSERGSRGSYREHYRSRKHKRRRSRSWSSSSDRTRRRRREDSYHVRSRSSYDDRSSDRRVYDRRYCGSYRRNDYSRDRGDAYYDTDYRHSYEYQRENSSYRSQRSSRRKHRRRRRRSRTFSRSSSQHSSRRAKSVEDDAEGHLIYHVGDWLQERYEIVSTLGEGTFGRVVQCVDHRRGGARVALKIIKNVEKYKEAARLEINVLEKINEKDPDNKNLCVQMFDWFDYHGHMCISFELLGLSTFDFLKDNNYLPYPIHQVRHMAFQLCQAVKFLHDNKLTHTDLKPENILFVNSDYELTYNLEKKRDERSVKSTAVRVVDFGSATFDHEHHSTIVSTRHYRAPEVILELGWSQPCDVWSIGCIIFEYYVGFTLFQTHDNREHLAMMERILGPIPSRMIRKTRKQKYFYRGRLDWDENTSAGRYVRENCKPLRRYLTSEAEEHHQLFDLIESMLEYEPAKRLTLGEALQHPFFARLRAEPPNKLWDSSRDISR

| SMILES | Activity [1] | IC50 [2] | Kd [3] | solubility thermodynamic [4] | Activity [5] | Activity [6] | Activity [7] | microsomal CLint [8] | Activity [9] | microsomal CLint [10] | Activity [11] | Activity [12] | IC50 [13] |
| --- | --- | --- | --- | --- | --- | --- | --- | --- | --- | --- | --- | --- | --- |
| CN(c1nccc(-c2cnn3ncccc23)n1)C1CC1 | 91% | 115 nM | 90.4 nM | 60 µg/mL (≈ 225 µM) | 79% | 95% | 100% | 434 µL/min/mg | 100% | 71 µL/min/mg | 43% | 96% |  |
| CN(C)c1ncc(F)c(-c2cnn3ncccc23)n1 | 93% | 57.5 nM | 12 nM | 30 µg/mL (≈ 116 µM) | 53% | 54% | 100% | 983 µL/min/mg | 55% | 697 µL/min/mg | 71% | 84% | 250 nM |
| c1cnn2ncc(-c3ccnc(N4CCC45COC5)n3)c2c1 | 75% | 79.4 nM | 64 nM | 60 µg/mL (≈ 204 µM) | 33% | 13% | 100% | 119 µL/min/mg | 11% | 126 µL/min/mg | 8.3% | 54% |  |
